Experimental data published in ChEMBL document CHEMBL4052590, “Anti-Osteoporotic Activity of Harpagoside by Upregulation of the BMP2 and Wnt Signaling Pathways in Osteoblasts and Suppression of Differentiation in Osteoclasts” (J Nat Prod, 2017).
Activity calls are given as the source filed them. The calls are words filed in the database; no cut-off is given here.

Columns and labels:
[1] = system: Mus musculus; assay: Anti-osteoporotic activity in ovariectomized ICR mouse assessed as increase in trabecular number in femur at 2 to 10 mg/kg, po after 12 weeks by microcomputed tomography; type: functional, organism-based
[2] = system: Mus musculus; assay: Effect on osteocalcin level in serum of OVX-induced bone loss ICR mouse model at 10 mg/kg, po for 12 weeks by ELISA (reference value: 176.9 +/- 4.7 ng/ml); type: functional
[3] = system: Mus musculus; assay: Decrease in OVX-induced increase in body weight in ICR mouse at 2 to 10 mg/kg, po for 12 weeks; type: functional, organism-based
[4] = system: Mus musculus; assay: Effect on calcium level in serum of OVX-induced bone loss ICR mouse model at 10 mg/kg, po for 12 weeks by ELISA (reference value: 9.3 +/- 0.3 mg/dl); type: functional
[5] = system: MC3T3-E1; assay: Antiosteoporotic activity in mouse MC3T3-E1 cells assessed as increase in alkaline phosphatase activity after 4 days using pNPP as substrate in presence of ascorbic acid and beta-glycerophosphate by colorimetric assay; type: functional, cell-based
Summary of the method: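 MC3T3-E1 cells (2 × 10^4 cells/mL) in osteogenic medium (400 μM ascorbic acid, 5 mM β-glycerophosphate) with or without compound for 4 days. Fixed in 70% ethanol, lysed in Tris/0.1% Triton X-100 pH 7.5. ALP read as p-NPP to p-nitrophenol at 405 nm; protein by Bradford.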

[6] = system: MC3T3-E1; assay: Increase in OPN mRNA expression in 2 days differentiated mouse MC3T3-E1 cells up to 4 uM after 48 hrs in presence of ascorbic acid and beta-glycerophosphate by real-time PCR analysis; type: functional, cell-based
[7] = system: Mus musculus; assay: Anti-osteoporotic activity in po dosed OVX-induced bone loss ICR mouse model assessed as increase in bone mineral density administered for 12 weeks by microcomputed tomography; type: functional, organism-based
[8] = system: Osteoclast; assay: Inhibition of RANKL/M-CSF-induced osteoclast differentiation in mouse bone marrow-derived osteoclasts assessed as reduction in formation of TRAP-positive cells after 5 days; type: functional, cell-based
Summary of the method: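 Bone marrow cells from 4-week-old mice were primed 24 h with 30 ng/mL M-CSF, then cultured with 100 ng/mL RANKL plus 30 ng/mL M-CSF. Compound was present or absent and medium was renewed every 2 days. On day 5 cells were fixed in 4% paraformaldehyde and TRAP-stained 1 h at 37 °C. Multinucleated TRAP-positive cells with ≥3 nuclei were counted as osteoclasts.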

[9] = system: MC3T3-E1; assay: Increase in OPG to RANKL mRNA expression ratio in mouse MC3T3-E1 cells up to 4 uM after 48 hrs in presence of ascorbic acid and beta-glycerophosphate by real-time PCR analysis; type: functional, cell-based
Summary of the method: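 MC3T3-E1 cells stimulated with 400 μM ascorbic acid and 5 mM β-glycerophosphate, with or without compound, 48 h. TRIzol RNA, real-time RT-PCR: 40 cycles of 95 °C 20 s, 56 °C 20 s, 72 °C 30 s. Ct of each transcript […] β-actin Ct, expressed relative to control samples.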

[10] = species: Mus musculus; assay: Activation of Wnt signaling pathway in mouse MC3T3-E1 cells assessed as increase in Runx2 mRNA expression after 48 hrs in presence of ascorbic acid and beta-glycerophosphate by real-time PCR analysis; type: cell-based
[11] = system: MC3T3-E1; assay: Upregulation of ALP protein expression in 2 days differentiated mouse MC3T3-E1 cells up to 4 uM after 48 hrs in presence of ascorbic acid and beta-glycerophosphate by Western blot analysis; type: functional, cell-based
[12] = system: Osteoclast; assay: Inhibition of RANKL/M-CSF-induced osteoclast differentiation in mouse bone marrow-derived osteoclasts assessed as downregulation of c-Fos protein expression up to 4 uM after 48 hrs by Western blot analysis; type: functional, cell-based
Summary of the method: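 Mouse bone marrow cells were taken from 4-week-old mice and primed 24 h in 30 ng/mL M-CSF. They were then given 100 ng/mL RANKL plus 30 ng/mL M-CSF, with or without compound, for 48 h. Lysates were made in boiling SDS buffer and quantified by BCA. 40–50 μg was run on SDS-PAGE and immunoblotted on PVDF with β-actin reference and ECL read-out.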

**Q.** How did the Activity [1] turn out when `C[C@]1(OC(=O)/C=C/c2ccccc2)C[C@@H](O)[C@]2(O)C=CO[C@@H](O[C@@H]3O[C@H](CO)[C@@H](O)[C@H](O)[C@H]3O)[C@@H]21` [HARPAGOSIDE] was run?
**A.** Active

**Q.** What about the Activity [2] of the same compound?
**A.** 156.9 ng/mL

**Q.** And the Activity [3]?
**A.** Active

**Q.** And the Activity [4]?
**A.** 10.3 mg/dL

**Q.** What about the Activity [5] of the same compound?
**A.** Dose-dependent effect

**Q.** What about the Activity [6] of the same compound?
**A.** Dose-dependent effect

**Q.** What about the Activity [7] of the same compound?
**A.** Dose-dependent effect

**Q.** And the inhibition [8]?
**A.** Active

**Q.** And the Activity [9]?
**A.** Active

**Q.** And the Activity [10]?
**A.** Dose-dependent effect

**Q.** What about the Activity [11] of the same compound?
**A.** Dose-dependent effect

**Q.** What about the inhibition [12] of the same compound?
**A.** Active
